Data: ChEMBL document CHEMBL1140747, “Discovery of potent and selective dipeptidyl peptidase IV inhibitors derived from beta-aminoamides bearing subsituted triazolopiperazines” (J Med Chem, 2008)

How the values were obtained:
Mus musculus [1] = experiment: Reduction of dextrose induced blood glucose excursion in mouse at 1 mg/kg; format: functional; set-up: scale not given: the % may be the effect or the level left
Outline: (§1)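 Lean mice received a single oral dose of the compound 60 min before an oral dextrose challenge (5 g/kg) in an oral glucose tolerance test. The read-out was the reduction of the dextrose-induced blood glucose excursion. Data are mean ± SEM, n = 7 per group.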

[2] = Cmax in rat at 2 mg/kg, po; format: ADME, organism-based; set-up: dose 2 mg/kg, route oral; details: in vivo
[3] = Oral bioavailability in monkey at 2 mg/kg; format: ADME, organism-based, Macaca mulatta; details: rhesus monkey, in vivo
[4] = Oral bioavailability in dog at 2 mg/kg; format: ADME, organism-based, Canis lupus familiaris; details: in vivo
[5] = Cmax in monkey at 2 mg/kg, po; format: ADME, organism-based, Macaca mulatta; set-up: dose 2 mg/kg, route oral; details: rhesus monkey, in vivo
[6] = Plasma clearance in monkey at 1 mg/kg, iv and 2 mg/kg, po; format: ADME, organism-based, Macaca mulatta; details: rhesus monkey
[7] = (§2) Oral bioavailability in rat at 2 mg/kg; format: ADME, organism-based; details: in vivo
Mus musculus [8] = experiment: Reduction of dextrose induced blood glucose excursion in mouse at 0.1 mg/kg; format: functional; set-up: scale not given: the % may be the effect or the level left; outline: as §1
Prolyl endopeptidase FAP = target: T1, Prolyl endopeptidase FAP (Homo sapiens, UniProt Q12884); experiment: Inhibition of FAP
T1 sequence (Q12884 whole entry): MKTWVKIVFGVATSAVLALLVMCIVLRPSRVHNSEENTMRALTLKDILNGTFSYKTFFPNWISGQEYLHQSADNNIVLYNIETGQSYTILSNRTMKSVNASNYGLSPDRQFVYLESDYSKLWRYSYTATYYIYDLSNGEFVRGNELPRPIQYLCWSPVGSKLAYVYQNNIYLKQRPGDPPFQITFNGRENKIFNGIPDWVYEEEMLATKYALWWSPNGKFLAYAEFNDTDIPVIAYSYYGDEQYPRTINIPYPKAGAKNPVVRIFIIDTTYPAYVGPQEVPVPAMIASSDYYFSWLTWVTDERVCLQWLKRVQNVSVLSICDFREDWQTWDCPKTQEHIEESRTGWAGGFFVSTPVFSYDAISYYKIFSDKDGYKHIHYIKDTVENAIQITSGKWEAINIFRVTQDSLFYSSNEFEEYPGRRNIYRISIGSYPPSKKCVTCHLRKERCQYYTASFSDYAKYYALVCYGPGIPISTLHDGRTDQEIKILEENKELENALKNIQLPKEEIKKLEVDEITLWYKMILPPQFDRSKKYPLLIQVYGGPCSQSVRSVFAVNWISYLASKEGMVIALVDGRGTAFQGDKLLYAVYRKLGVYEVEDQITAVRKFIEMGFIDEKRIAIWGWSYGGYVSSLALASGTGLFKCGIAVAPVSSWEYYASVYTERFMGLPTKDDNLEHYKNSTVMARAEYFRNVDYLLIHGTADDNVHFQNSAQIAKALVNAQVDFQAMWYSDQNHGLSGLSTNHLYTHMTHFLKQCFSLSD

Xaa-Pro aminopeptidase 1 = Xaa-Pro aminopeptidase 1 (Homo sapiens, UniProt Q9NQW7); experiment: Inhibition of amino peptidase P
Dipeptidyl peptidase 2 = Dipeptidyl peptidase 2 (Homo sapiens, UniProt Q9UHL4); experiment: Inhibition of QPP
Dipeptidyl peptidase 4 [9] = target: Dipeptidyl peptidase 4 (Homo sapiens, UniProt P27487)
Dipeptidyl peptidase 9 = Dipeptidyl peptidase 9 (Homo sapiens, UniProt Q86TI2); experiment: Inhibition of DPP9
[10] = Plasma clearance in dog at 1 mg/kg, iv and 2 mg/kg, po; format: ADME, organism-based, Canis lupus familiaris
Dipeptidyl peptidase 4 [11] = target: Dipeptidyl peptidase 4 (Mus musculus, UniProt P28843); experiment: Inhibition of mouse DPP4
[12] = Half life in dog at 1 mg/kg, iv and 2 mg/kg, po; format: ADME, organism-based, Canis lupus familiaris; details: in vivo
Plasma = experiment: Drug level in mouse plasma at 1 mg/kg; format: ADME, organism-based; set-up: dose 1 mg/kg; details: in vivo
Outline: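 Lean mice, oral OGTT: single oral dose given 60 min before an oral dextrose challenge (5 g/kg). Plasma was sampled 20 min after dextrose for compound concentration, alongside plasma DPP-4 activity and active GLP-1. Values are mean ± SEM, n = 7 per group.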

[13] = Plasma clearance in rat at 1 mg/kg, iv and 2 mg/kg, po; format: ADME, organism-based
Xaa-Pro dipeptidase = target: T2, Xaa-Pro dipeptidase (Homo sapiens, UniProt P12955); experiment: Inhibition of prolidase
T2 sequence (P12955 whole entry): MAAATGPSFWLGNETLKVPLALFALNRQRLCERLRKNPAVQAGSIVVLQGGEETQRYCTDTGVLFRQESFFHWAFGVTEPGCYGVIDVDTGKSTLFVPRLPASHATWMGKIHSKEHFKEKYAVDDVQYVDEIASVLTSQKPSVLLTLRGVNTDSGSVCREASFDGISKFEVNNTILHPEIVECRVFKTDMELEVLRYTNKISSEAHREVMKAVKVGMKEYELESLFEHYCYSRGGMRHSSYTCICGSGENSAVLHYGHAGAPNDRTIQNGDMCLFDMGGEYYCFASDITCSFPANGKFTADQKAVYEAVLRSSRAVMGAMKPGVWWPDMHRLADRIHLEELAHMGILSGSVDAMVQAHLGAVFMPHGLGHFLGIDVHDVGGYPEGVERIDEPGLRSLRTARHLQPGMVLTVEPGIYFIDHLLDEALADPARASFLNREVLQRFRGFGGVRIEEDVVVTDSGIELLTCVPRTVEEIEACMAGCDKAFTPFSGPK

[14] = Half life in rat at 1 mg/kg, iv and 2 mg/kg, po; format: ADME, organism-based; details: in vivo
[15] = Half life in monkey at 1 mg/kg, iv and 2 mg/kg, po; format: ADME, organism-based, Macaca mulatta; details: rhesus monkey, in vivo
Dipeptidyl peptidase 8 = Dipeptidyl peptidase 8 (Homo sapiens, UniProt Q6V1X1); experiment: Inhibition of DPP8
[16] = Cmax in dog at 2 mg/kg, po; format: ADME, organism-based, Canis lupus familiaris; set-up: dose 2 mg/kg, route oral; details: in vivo
[17] = Oral bioavailability in Zucker fa/fa rat; format: ADME, organism-based; details: in vivo
[18] = Oral bioavailability in mouse; format: ADME, organism-based; details: in vivo
Rattus norvegicus = experiment: as §2; format: ADME, organism-based; details: in vivo

Sequence of Dipeptidyl peptidase 8 (Q6V1X1 whole entry): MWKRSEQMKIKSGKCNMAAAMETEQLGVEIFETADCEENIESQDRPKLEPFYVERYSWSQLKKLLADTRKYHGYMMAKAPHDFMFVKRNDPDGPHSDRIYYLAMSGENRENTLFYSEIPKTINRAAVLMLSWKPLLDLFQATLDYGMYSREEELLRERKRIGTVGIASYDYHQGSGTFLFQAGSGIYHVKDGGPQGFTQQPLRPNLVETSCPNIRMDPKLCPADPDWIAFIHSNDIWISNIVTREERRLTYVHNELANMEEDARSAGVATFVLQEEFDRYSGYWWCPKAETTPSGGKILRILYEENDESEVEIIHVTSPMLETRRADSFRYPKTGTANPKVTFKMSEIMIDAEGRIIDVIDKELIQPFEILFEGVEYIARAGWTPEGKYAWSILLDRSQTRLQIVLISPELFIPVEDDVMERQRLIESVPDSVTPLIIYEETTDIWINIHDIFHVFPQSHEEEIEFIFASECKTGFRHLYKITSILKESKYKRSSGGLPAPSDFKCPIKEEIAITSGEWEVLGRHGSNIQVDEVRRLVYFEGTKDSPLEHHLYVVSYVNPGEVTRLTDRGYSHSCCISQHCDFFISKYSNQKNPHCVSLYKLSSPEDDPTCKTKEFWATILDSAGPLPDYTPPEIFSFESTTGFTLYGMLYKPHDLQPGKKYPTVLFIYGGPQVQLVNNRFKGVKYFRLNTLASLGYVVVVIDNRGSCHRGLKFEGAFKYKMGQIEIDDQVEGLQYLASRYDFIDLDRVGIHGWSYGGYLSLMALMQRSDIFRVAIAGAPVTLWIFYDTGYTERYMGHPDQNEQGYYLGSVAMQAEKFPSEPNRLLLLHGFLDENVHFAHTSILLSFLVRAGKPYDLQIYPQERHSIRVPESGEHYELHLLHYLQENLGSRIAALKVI
Sequence of Xaa-Pro aminopeptidase 1 (Q9NQW7 whole entry): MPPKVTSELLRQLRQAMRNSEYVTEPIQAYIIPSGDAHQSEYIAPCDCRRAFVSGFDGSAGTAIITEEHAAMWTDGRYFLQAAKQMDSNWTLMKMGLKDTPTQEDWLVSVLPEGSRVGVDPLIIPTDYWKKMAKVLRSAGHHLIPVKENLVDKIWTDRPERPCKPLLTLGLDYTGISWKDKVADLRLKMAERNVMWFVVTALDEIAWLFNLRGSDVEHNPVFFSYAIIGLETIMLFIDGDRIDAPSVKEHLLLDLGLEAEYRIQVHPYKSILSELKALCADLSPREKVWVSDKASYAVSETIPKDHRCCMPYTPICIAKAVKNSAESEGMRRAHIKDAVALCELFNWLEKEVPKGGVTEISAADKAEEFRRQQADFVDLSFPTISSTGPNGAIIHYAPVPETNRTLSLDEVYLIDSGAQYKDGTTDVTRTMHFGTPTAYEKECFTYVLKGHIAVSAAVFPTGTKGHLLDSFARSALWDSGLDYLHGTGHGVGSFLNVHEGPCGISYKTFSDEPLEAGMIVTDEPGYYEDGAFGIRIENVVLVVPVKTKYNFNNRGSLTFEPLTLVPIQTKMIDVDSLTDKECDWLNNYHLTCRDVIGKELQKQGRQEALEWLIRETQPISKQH
Sequence of Dipeptidyl peptidase 4 (Homo sapiens, UniProt P27487) (P27487 whole entry): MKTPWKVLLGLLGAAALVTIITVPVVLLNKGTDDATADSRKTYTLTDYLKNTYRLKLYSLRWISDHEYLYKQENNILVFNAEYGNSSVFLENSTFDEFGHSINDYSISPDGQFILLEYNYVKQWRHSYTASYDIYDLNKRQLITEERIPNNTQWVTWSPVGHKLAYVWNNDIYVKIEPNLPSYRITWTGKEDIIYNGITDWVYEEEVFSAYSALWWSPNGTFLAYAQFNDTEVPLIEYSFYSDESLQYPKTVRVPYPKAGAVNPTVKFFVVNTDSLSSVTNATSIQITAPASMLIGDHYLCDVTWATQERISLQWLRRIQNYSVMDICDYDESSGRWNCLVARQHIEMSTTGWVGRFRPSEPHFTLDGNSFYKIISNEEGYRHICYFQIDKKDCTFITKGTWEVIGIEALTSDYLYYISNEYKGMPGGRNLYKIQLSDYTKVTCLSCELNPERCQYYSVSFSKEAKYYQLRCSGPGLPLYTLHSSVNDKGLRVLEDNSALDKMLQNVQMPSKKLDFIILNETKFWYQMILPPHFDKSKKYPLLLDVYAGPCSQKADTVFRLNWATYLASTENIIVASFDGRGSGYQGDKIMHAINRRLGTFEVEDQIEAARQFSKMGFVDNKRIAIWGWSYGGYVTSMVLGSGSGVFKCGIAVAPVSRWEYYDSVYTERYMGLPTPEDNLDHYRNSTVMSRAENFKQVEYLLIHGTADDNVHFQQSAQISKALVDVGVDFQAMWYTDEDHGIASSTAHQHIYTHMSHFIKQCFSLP
Sequence of Dipeptidyl peptidase 9 (Q86TI2 whole entry): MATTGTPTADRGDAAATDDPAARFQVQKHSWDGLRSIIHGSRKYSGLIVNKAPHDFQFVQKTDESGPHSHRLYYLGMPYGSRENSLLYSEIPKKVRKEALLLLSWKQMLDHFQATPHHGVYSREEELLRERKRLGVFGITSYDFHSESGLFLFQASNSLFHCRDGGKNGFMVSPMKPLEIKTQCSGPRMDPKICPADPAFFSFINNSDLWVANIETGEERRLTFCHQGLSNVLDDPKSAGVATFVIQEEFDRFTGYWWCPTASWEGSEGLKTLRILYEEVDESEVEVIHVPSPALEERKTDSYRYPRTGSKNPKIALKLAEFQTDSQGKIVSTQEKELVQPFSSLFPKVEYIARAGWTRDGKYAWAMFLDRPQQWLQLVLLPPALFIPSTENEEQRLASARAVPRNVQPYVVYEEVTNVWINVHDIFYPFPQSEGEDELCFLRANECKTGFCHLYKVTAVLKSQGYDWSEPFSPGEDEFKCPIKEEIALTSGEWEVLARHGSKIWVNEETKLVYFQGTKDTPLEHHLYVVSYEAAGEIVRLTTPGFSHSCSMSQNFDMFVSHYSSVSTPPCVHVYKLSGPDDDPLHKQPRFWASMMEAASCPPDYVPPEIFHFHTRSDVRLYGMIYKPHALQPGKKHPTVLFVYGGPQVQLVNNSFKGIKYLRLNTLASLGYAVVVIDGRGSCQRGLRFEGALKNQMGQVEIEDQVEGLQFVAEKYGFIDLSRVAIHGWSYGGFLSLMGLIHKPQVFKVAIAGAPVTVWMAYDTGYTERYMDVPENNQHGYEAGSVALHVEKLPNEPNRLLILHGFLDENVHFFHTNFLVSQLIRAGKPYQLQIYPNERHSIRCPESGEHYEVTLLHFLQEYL
Sequence of Dipeptidyl peptidase 4 (Mus musculus, UniProt P28843) (P28843 whole entry): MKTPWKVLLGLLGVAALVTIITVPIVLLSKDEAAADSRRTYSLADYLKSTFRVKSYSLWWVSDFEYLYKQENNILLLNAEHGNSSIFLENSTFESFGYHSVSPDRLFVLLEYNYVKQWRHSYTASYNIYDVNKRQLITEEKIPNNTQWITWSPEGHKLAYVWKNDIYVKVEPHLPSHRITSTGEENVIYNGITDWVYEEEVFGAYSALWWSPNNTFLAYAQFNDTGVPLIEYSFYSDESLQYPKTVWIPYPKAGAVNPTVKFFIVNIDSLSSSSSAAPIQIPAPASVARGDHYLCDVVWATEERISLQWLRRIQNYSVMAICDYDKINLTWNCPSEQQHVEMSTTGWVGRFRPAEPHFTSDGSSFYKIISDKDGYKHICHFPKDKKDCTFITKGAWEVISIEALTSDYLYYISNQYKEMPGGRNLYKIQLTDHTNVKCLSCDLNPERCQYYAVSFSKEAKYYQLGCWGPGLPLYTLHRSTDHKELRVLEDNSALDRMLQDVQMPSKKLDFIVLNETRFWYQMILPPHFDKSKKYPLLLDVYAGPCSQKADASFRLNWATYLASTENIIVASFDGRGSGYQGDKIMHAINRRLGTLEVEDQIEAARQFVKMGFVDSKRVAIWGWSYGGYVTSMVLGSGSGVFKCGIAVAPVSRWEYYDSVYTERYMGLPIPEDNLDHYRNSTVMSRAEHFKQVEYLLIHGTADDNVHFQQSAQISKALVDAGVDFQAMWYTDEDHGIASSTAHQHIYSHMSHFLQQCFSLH

Cmax [2] [µM] | bioavailability [7] [%] | IC50 (Prolyl endopeptidase FAP) [µM] | IC50 (Xaa-Pro aminopeptidase 1) [µM] | IC50 (Dipeptidyl peptidase 2) [µM] | IC50 (Dipeptidyl peptidase 4 [9]) [µM] | IC50 (Dipeptidyl peptidase 9) [µM] | clearance [13] [L/h/kg] | IC50 (Xaa-Pro dipeptidase) [µM] | half-life [14] [h] | IC50 (Dipeptidyl peptidase 8) [µM] | SMILES | further results
0.042 | 19 | > 10 | > 10 | > 100 | 0.0063 | > 100 | 3 | > 10 | 4.1 | > 100 | Cl.N[C@@H](CC(=O)N1CCn2c(nnc2C(F)(F)F)C1Cc1cc(C(F)(F)F)cc(C(F)(F)F)c1)Cc1cc(F)c(F)cc1F (stereo in doubt; 48b) | 
0.36 | 76 | > 10 | > 10 | 33 | 0.00018 | 20 | 1.74 | > 10 | 1.5 | 0.332 | Cl.N[C@@H](CC(=O)N1CCn2c(nnc2C(F)(F)F)[C@H]1Cc1ccc(F)cc1)Cc1cc(F)c(F)cc1F (mixture of isomers) | bioavailability [17]: 100%; bioavailability [18]: 6%
0.004 | 9 | > 10 | > 10 | > 100 | 0.0028 | > 100 | 5.22 | > 10 | 2.7 | 30 | CN(C)C(=O)CC1c2nnc(C(F)(F)F)n2CCN1C(=O)C[C@H](N)Cc1cc(F)c(F)cc1F.Cl (stereo in doubt; 41b) | 
 |  |  | > 10 |  |  |  | 3.6 | > 10 | 1.7 |  | Cl.N[C@@H](CC(=O)N1CCn2c(nnc2C(F)(F)F)C1)Cc1cc(F)c(F)cc1F | F (Rattus norvegicus): 76%
0.016 | 9 | > 10 | > 10 | > 100 | 0.0004 | > 100 | 5.64 | > 10 | 1.9 | 5 | Cl.N[C@@H](CC(=O)N1CCn2c(nnc2C(F)(F)F)C1Cc1ccccn1)Cc1cc(F)c(F)cc1F (stereo in doubt; 49b) | 
0.064 | 26 | > 10 | > 10 | 47 | 0.00046 | 39 | 4.44 | > 10 | 1.4 | 1.1 | Cl.N[C@@H](CC(=O)N1CCn2c(nnc2C(F)(F)F)C1Cc1ccccc1F)Cc1cc(F)c(F)cc1F (stereo in doubt; 45b) | 
 | 35 | > 10 | > 10 | > 100 | 0.014 | 53 | 9.24 | > 10 | 1.9 | 33 | C[C@@H]1CN(C(=O)C[C@H](N)Cc2cc(F)c(F)cc2F)Cc2ccc(C(F)(F)F)n21.Cl | 
0.02 | 8 | > 10 | > 10 | 36 | 0.00032 | 89 | 3.78 | > 10 | 2.6 | 0.326 | Cl.N[C@@H](CC(=O)N1CCn2c(nnc2C(F)(F)F)C1C(O)c1ccc(F)cc1)Cc1cc(F)c(F)cc1F (stereo in doubt; 47b) | 
 |  | > 10 | > 10 | 77 | 0.092 | 54 |  | > 10 |  | 66 | CC1(C)CN(C(=O)C[C@H](N)Cc2cc(F)c(F)cc2F)Cc2nnc(C(F)(F)F)n21 | 
 |  | > 10 | > 10 | 47 | 0.005 | > 100 |  | > 10 |  | 8 | CCC1c2nnc(C(F)(F)F)n2CCN1C(=O)C[C@H](N)Cc1cc(F)c(F)cc1F (stereo in doubt; 38b) | 
 |  | > 10 | > 10 | > 100 | 0.088 | > 100 |  | > 10 |  | > 100 | C[C@H]1c2nnc(C(F)(F)F)n2CCN1C(=O)C[C@H](N)Cc1cc(F)c(F)cc1F | 

SMILES | Cmax [2] [µM] | bioavailability [7] [%] | IC50 (Prolyl endopeptidase FAP) [µM] | IC50 (Xaa-Pro aminopeptidase 1) [µM] | IC50 (Dipeptidyl peptidase 2) [µM] | IC50 (Dipeptidyl peptidase 4 [9]) [µM] | IC50 (Dipeptidyl peptidase 9) [µM] | clearance [13] [L/h/kg] | IC50 (Xaa-Pro dipeptidase) [µM] | half-life [14] [h] | IC50 (Dipeptidyl peptidase 8) [µM] | further results
C[C@@H]1c2nnc(C(F)(F)F)n2CCN1C(=O)C[C@H](N)Cc1cc(F)c(F)cc1F.Cl | 0.133 | 57 | > 10 | > 10 | > 100 | 0.0043 | > 100 | 3.24 | > 10 | 2.4 | 17 | Activity (Mus musculus [1]): 55%; bioavailability [3]: 85%; bioavailability [4]: 91%; Cmax [5]: 0.41 µM; clearance [6]: 1.74 L/h/kg; Activity (Mus musculus [8]): 34%; clearance [10]: 0.468 L/h/kg; IC50 (Dipeptidyl peptidase 4 [11]): 0.011 µM; half-life [12]: 8.8 h; concentration (Plasma): 0.19 µM; half-life [15]: 6 h; Cmax [16]: 0.756 µM
C[C@@H]1c2nnc(C(F)(F)F)n2[C@H](C)CN1C(=O)C[C@H](N)Cc1cc(F)c(F)cc1F.Cl | 0.092 | 45 | > 10 | > 10 | > 100 | 0.012 | 52 | 5.1 | > 10 | 2.1 | 70 | 
